# RBBP9 inh = human RBBP9 hydrolase inhibition; 0.2% of 220,000 active; recombinant RBBP9, FP-Rh probe fluorescence polarization; inhibition, % at 7.94 µM; AID 1515;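 active = inhibition above the campaign mean of all tested compounds plus 3 SD, cut at about 14% in these data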;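 also: plate controls were DMSO wells with RBBP9 for no effect and wells lacking RBBP9 protein for full effect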
#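 Controls: DMSO-treated enzyme wells and wells lacking RBBP9 | Material: RBBP9 protein | Technique: Fluorescence polarization | Replication: Single well per compound, no replicates | Buffer or medium: Tris-NaCl-Pluronic buffer, pH 8.0 | Timing: 30 min compound preincubation, 45 min probe labeling, 25 °C | Read-out basis: Percent inhibition from mP, scaled between DMSO and no-protein wells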
# TCR CD3 inh = blocks the human TCR-CD3 interaction. 0.37% of 360,000 active. TAMRA-labeled TCR probe fluorescence, biochemical. inhibition, % at 9.4 µM. AID 651800; in the data active = inhibition above about 19%;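 also: recombinant mutant TCR 2C K166C tagged with TAMRA read by polarization; 0% = receptor in buffer alone and 100% = receptor with positive control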
# eIF4H inh = inhibitors of RNA binding by human eIF4H | inhibition, % at 35 µM | eIF4H fluorescence polarization binding assay | 0.94% of 290,000 active | Q15056;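 also: calls also rest on retests at 20 µM and on dose response follow-up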
# PABP1 MLLE inh = inhibitors of microRNA-mediated deadenylation, human PABP1 MLLE binding; 0.36% of 360,000 active; inhibition, % at 20 µM; GST-MLLE / FITC-PAM2 fluorescence polarization; in the data active = inhibition above about 35%, passing the limit was not always enough;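 also: plate controls were DMSO wells with GST-MLLE for no effect and wells lacking GST-MLLE protein for full effect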
# Target sequence (P11940 whole entry, looked up): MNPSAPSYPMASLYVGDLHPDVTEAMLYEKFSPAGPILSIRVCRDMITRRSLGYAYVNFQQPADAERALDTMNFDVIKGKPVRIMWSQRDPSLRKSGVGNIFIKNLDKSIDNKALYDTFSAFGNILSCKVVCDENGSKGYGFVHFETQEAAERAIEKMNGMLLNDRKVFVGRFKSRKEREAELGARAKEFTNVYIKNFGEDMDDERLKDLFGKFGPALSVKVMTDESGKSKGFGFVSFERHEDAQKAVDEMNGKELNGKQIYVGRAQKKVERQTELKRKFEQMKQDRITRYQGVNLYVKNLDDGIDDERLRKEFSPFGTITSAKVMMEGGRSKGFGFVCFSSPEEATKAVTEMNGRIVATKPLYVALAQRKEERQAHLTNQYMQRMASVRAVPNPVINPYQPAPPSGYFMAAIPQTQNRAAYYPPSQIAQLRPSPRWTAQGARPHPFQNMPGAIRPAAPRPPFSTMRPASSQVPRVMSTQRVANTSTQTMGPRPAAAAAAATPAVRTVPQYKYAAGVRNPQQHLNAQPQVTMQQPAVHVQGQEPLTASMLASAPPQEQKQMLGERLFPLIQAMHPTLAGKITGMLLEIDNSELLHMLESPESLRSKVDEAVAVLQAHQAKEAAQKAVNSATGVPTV
# PABP polyA inh = PABP-poly(A) binding inhibition | PABP-poly(A) RNA binding, fluorescence polarization | AID 2014 | 1% of 290,000 active | calls only at 35 µM;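 also: calls also rest on retests at 20 µM and on dose response follow-up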
# Numbers without * were called inactive; i = inactive; ? = inconclusive; . = no result given; + = active, no number; ! = not confirmed by another sample. This is a sample that favours compounds with a hit; in the whole collection about 1.6% have one here. Unless noted, no rule for the calls is given here.
SMILES,RBBP9 inh,TCR CD3 inh,eIF4H inh,PABP1 MLLE inh,PABP polyA inh
COc1ccc(OC)c(CNS(=O)(=O)c2ccccc2Br)c1,.,-8.5,.,.,.
O=C(C(=O)N1CCC(CNC(=O)c2ccccc2F)CC1)c1cc2ccccc2o1,.,0.8,.,.,.
Cc1cccc(-n2[nH]c(C)c(C=Nc3ccc4[nH]c(=O)[nH]c4c3)c2=O)c1,-0.6,5.0,60.9*,17.3,+
C[C@H]1CN(c2ccc(N3CCNC[C@@H]3C)cc2C#N)CCN1Cc1ccccc1,.,12.1,.,.,.
CNCc1ccccc1Sc1ccc(O)c(O)c1,11.6,10.9,36.0,40.5*,i
O=C(NC(Sc1ccc(Cl)cc1)C(=O)O)c1ccccc1 (stereo not given),.,10.4,.,39.8*,.
CCC/C(=N\NC(=O)c1ccco1)c1ccc(Cl)s1,.,-0.6,7.2,-11.0,i
COCCCNC(=S)N(CCCN(C)C)Cc1cc2cc3c(cc2[nH]c1=O)OCCO3,.,0.7,13.0,-73.7,i
COC(=O)c1cc2c(C)c(C)c3ccccn3c-2c1C(=O)OC,-4.2,8.0,127.2,59.7*,i
COc1ccccc1Cc1c(C2CCCCC2)nc2c(C)cc(Br)cn12,.,-1.3,.,.,.
C/C(=N\Nc1ccc(C(=O)O)cc1)c1nc2ccccc2n1C,-5.8,.,+,.,+
CCCCNC(=O)C(C#N)c1nc2ccccc2nc1N1CCN(Cc2ccc3c(c2)OCO3)CC1 (stereo not given),.,.,.,-13.0,.
Cc1ccc2c(c1)N(C)/C(=C/c1cccc[n+]1C)S2,.,-3.4,5.7,-144.8,+
CCC/C(=N/NC(=O)c1csc(C)c1C)c1ccc(Cl)s1,-1.0,0.7,+,6.2,i
CCCc1cc(=O)oc2cc(OC3CCCCC3=O)ccc12 (stereo not given),.,10.0,88.6*,-2.1,+
Cc1ccc2c(c1)N(C)/C(=C/c1cccc[n+]1CCO)S2,.,-1.8,-1.7,-133.1,+
Cc1ccc(CC2CC(=O)N(c3nc4ccccc4s3)C2=O)cc1 (stereo not given),-8.5,-1.4,0.9,-14.6,i
N#C/C(=C/c1ccccc1OCc1ccc(F)cc1)c1ccc(C(=O)O)cc1,.,9.1,16.6,-88.5,+
COC(=O)[C@@]1(C)[C@H]2C(=O)N(Cc3ccccc3)C(=O)[C@H]2[C@H]2CN=C(SC)N21,.,-4.8,.,-20.0,.
O=C1C2=C(SCCS2)C(=O)N1CCCO,-10.4,10.1,101.3*,57.7*,+
CCCCOC(=O)c1ccc(N)cc1,-2.7,-6.5,+,-9.3,+
CCOC(=O)c1c(C)[n+]([O-])c2ccc3c(non3O)c12,-1.8,-4.4,8.3,-12.0,i
C=CCn1c(SCC(=O)N2CCOCC2)nc2scc(-c3ccco3)c2c1=O,-8.5,.,65.9*,-8.4,+
COc1ccc(NC(=O)c2cccnc2)c([N+](=O)[O-])c1,-0.2,-6.2,-1.6,-0.6,i
COc1ccccc1CNC(=O)CSc1ccc(Br)cc1,-2.3,-2.1,-5.8,12.6,i
SMILES,RBBP9 inh,TCR CD3 inh,eIF4H inh,PABP1 MLLE inh,PABP polyA inh
CC(=O)C1=C(C)N(CC(C)C)C(=S)NC1c1cccc(Cl)c1 (stereo not given),.,-4.9,.,.,.
CC(=O)Nc1ccc(-c2ccccc2)s1,2.9,-1.2,69.2,-139.1,+
N=c1c(C(=O)NCc2ccc(F)cc2)cc2c(=O)n3ccccc3nc2n1Cc1ccco1,-8.4,11.8,48.2,-17.9,i
CC(=O)c1c(C)[nH]c(C(=O)COC(=O)c2ccc3c(=O)n4c(nc3c2)CCC4)c1C,-5.5,-1.8,1.7,8.5,i
Cc1c(C(=O)N/N=C/c2ccc(-c3ccccc3[N+](=O)[O-])o2)sc(N)c1C#N,-3.9,3.9,73.2*,1.2,+
CC1(C)CC(=O)C=C(C2CC2)C1=O,.,4.3,.,.,.
COc1cc([N+](=O)[O-])ccc1-c1ccc(/C=N/NC(N)=O)o1,6.3,2.3,65.1,-96.8,+
CC(C)CC(=O)NC(=S)NNC(=O)c1ccc(NC(=O)C2CCCCC2)cc1,-1.6,2.1,61.1*,1.4,+
CC1(C)OC(=O)N(Cc2ccco2)C1(C)O (stereo not given),-10.4,0.1,?,22.9,+
Cc1cccn2c(=O)c3cc(C(=O)NCCc4ccccc4)c(=N)n(Cc4ccco4)c3nc12,.,10.8,52.5,-6.5,i
Cc1c(C(=O)OC2CCC(C)CC2)[nH]c2c1C(=O)CCC2 (stereo not given),1.0,-10.2,75.0*,-1.2,i
COc1ccccc1CNc1nc(NCc2ccc3occc3c2)c2sccc2n1,.,6.1,.,-4.3,.
Cc1cccc(OCCCN2CCC(C(O)(c3ccccc3)c3ccccc3)CC2)c1,.,3.6,.,.,.
COC(=O)c1cc2c(c3c4ccccc4n(S(=O)(=O)c4ccc(OC)cc4)c13)C(=O)N(Cc1ccccc1OC)C2,.,-1.7,.,.,.
CCCCc1c(-c2ccccc2OC)ncn1Cc1ccccc1Cl,.,9.3,.,.,.
Cc1ccc(NC(=O)c2cccc(C(=O)Nc3ccc(C)cc3C(=O)O)c2)c(C(=O)O)c1,.,-4.2,-4.8,13.9,i
NS(=O)(=O)c1ccc(NC(=O)C2Cc3ccccc3CN2C(=O)c2ccco2)cc1 (stereo not given),.,17.5,70.2*,12.9,+
O=C(c1ccccc1)N(CCO)Cc1cc2cc3c(cc2[nH]c1=O)OCCO3,3.1,7.3,-6.7,56.6*,?
CC(=O)Nc1ccc(NC(C)=O)s1,-3.1,2.7,-5.4,20.9,i
O=C(OCc1cc(=O)n2c(n1)sc1ccccc12)c1ccc2c(=O)n3c(nc2c1)CCC3,.,7.8,74.9*,-34.4,+
COc1ccc2c(c1)CC/C(=C/c1ccco1)C2=O,-3.8,6.0,?,-8.6,+
COC(=O)c1cn(-c2ccccc2)c(C)c1C(=O)OC,-10.7,-12.2,-0.4,-5.7,i
CC(C)(C)n1nc(C2CC2)cc1NC(=O)Nc1ccccc1,.,-2.8,.,.,.
O=C(O)c1ccc(/C=N/NC(=O)c2ccc(CN3c4cccc5cccc(c45)S3(=O)=O)cc2)cc1,-28.0,-1.0,58.7*,-7.7,i
O=C1CCCC2=C1C(c1ccco1)Nc1ccc3ccccc3c12 (stereo not given),-1.4,10.9,80.5*,-3.7,+
CCN=C1NC(c2ccccc2C(F)(F)F)C(C(=O)OC)=C(C)N1Cc1ccc(C(F)(F)F)cc1 (stereo not given),.,-1.1,.,.,.
CN1CCN(c2c(F)cc3c(=O)c(C(=O)O)cn4c3c2SCC4)CC1,-9.6,1.3,97.0*!,7.8,+!

# High-throughput results deposited in PubChem by several laboratories.
